Results: ChEMBL document CHEMBL1139372, “Docking studies on a new human immunodeficiency virus integrase-Mg-DNA complex: phenyl ring exploration and synthesis of 1H-benzylindole derivatives through fluorine substitutions” (J Med Chem, 2009)

Assays:
[1] = system: Human immunodeficiency virus 1; assay: Antiviral activity against HIV1 3B infected in human MT4 cells assessed as inhibition of virus-induced cytopathic effect by MTT assay; assay type: functional, organism-based; conditions: Human immunodeficiency virus 1, 3B
Outline: (§1)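 Human lymphocyte MT-4 cultures infected with HIV-1; HIV-induced cytopathic effect read by MTT assay; EC50 is the concentration reducing cytopathic effect by 50%; average ± SD; SI is CC50/EC50.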

[2] = Selectivity index, ratio of CC50 for human MT4 cells to EC50 for HIV1 3B; assay type: toxicity, cell-based; conditions: read-out: Ratio CC50/EC50; outline: as §1
[3] = target: T1, Human immunodeficiency virus type 1 integrase (Human immunodeficiency virus 1, UniProt Q7ZJM1); assay: Inhibition of HIV1 integrase strand transfer activity by ELISA
T1 sequence (Q7ZJM1 whole entry): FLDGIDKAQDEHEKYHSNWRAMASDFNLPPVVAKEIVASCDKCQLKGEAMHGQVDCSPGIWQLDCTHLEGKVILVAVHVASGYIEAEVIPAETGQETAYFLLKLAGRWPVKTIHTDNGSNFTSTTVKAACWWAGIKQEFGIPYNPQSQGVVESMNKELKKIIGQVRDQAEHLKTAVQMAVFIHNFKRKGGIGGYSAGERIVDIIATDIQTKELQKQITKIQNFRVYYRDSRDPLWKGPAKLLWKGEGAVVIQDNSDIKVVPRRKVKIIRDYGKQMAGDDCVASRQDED
Outline: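 Strand transfer step of integration measured in vitro by enzyme-linked immunosorbent assay; IC50 is the concentration giving 50% inhibition of strand transfer; average ± SD.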

[4] = target: T1, Human immunodeficiency virus type 1 integrase; assay: Inhibition of HIV1 integrase activity by ELISA
Outline: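 In vitro overall integrase reaction measured by enzyme-linked immunosorbent assay; IC50 is the concentration giving 50% inhibition of overall integrase activity; average ± SD.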

[5] = Cytotoxicity against human MT4 cells by MTT assay; assay type: cell-based
Outline: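 Uninfected MT-4 cells; viability read by MTT assay; CC50 is the concentration reducing viability by 50%; average ± SD; SI is CC50/EC50.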

| Structure (SMILES) | EC50 [1] [nM] | selectivity ratio [2] | IC50 [3] [nM] | IC50 [4] [nM] | CC50 [5] [nM] |
| --- | --- | --- | --- | --- | --- |
| COc1cccc2c1c(C(=O)/C=C(\O)C(=O)O)cn2Cc1ccc(F)cc1 | 590 | 70 |  |  |  |
| COc1cccc2c1c(C(=O)/C=C(\O)C(=O)O)cn2Cc1c(F)cccc1F | 410 | 108 | 80 | 130 | 44300 |
| COc1cccc2c1c(C(=O)/C=C(\O)C(=O)O)cn2Cc1cccc(F)c1F | 260 | > 68.7 | 120 | 10 | 17500 |
| COc1cccc2c1c(C(=O)/C=C(\O)C(=O)O)cn2Cc1ccc(F)c(F)c1 | 2800 | 25 | 600 | 420 | 71000 |
| CCOC(=O)/C(O)=C/C(=O)c1cn(Cc2cccc(F)c2)c2cccc(OC)c12 | 2210 | 28.5 | 2260 | 300 | 63200 |
| CCOC(=O)/C(O)=C/C(=O)c1cn(Cc2ccc(F)c(F)c2)c2cccc(OC)c12 | 80100 | > 2 | 1560 | 26500 | 125000 |
| CCOC(=O)/C(O)=C/C(=O)c1cn(Cc2cc(F)cc(F)c2)c2cccc(OC)c12 | 5940 | > 5.8 | 2740 | 1520 | 34700 |
| CCOC(=O)/C(O)=C/C(=O)c1cn(Cc2ccc(F)c(F)c2F)c2cccc(OC)c12 | 3150 | > 13 | 1150 | 3010 | 42700 |
| CCOC(=O)/C(O)=C/C(=O)c1cn(Cc2cc(F)ccc2F)c2cccc(OC)c12 | 3150 | 13.1 | 400 | 1410 | 41200 |
| CCOC(=O)/C(O)=C/C(=O)c1cn(Cc2c(F)cccc2F)c2cccc(OC)c12 | 2040 | > 31.1 | 70 | 360 | 63400 |
| CCOC(=O)/C(O)=C/C(=O)c1cn(Cc2ccccc2F)c2cccc(OC)c12 | 1400 | 45.3 | 720 | 380 | 63300 |
| CCOC(=O)/C(O)=C/C(=O)c1cn(Cc2ccc(F)cc2F)c2cccc(OC)c12 | 1950 | 33.7 | 670 | 110 | 65500 |
| CCOC(=O)/C(O)=C/C(=O)c1cn(Cc2cc(F)c(F)c(F)c2)c2cccc(OC)c12 | 3960 | 8.4 | 1410 | 2000 | 33400 |
| COc1cccc2c1c(C(=O)/C=C(\O)C(=O)O)cn2Cc1ccccc1F | 310 | 228 | 40 | 70 | 70500 |
| COc1cccc2c1c(C(=O)/C=C(\O)C(=O)O)cn2Cc1cc(F)c(F)c(F)c1 | 2210 | 10.5 | 100 | 60 | 23300 |
| CCOC(=O)/C(O)=C/C(=O)c1cn(Cc2c(F)ccc(F)c2F)c2cccc(OC)c12 | 4840 | 8.4 | 820 | 170 | 40500 |
| COc1cccc2c1c(C(=O)/C=C(\O)C(=O)O)cn2Cc1cc(F)ccc1F | 410 | 113 | 20 | 50 | 46200 |
| CCOC(=O)/C(O)=C/C(=O)c1cn(Cc2cccc(F)c2F)c2cccc(OC)c12 | 1900 | 11.1 | 12 | 5 | 21100 |
| COc1cccc2c1c(C(=O)/C=C(\O)C(=O)O)cn2Cc1ccc(F)c(F)c1F | 1150 | 19.9 | 280 | 140 | 22800 |
| COc1cccc2c1c(C(=O)/C=C(\O)C(=O)O)cn2Cc1ccc(F)cc1F | 410 | 50.7 | 20 | 10 | 20800 |
| COc1cccc2c1c(C(=O)/C=C(\O)C(=O)O)cn2Cc1cc(F)cc(F)c1 | 2780 | 10.6 | 240 | 440 | 29500 |
| COc1cccc2c1c(C(=O)/C=C(\O)C(=O)O)cn2Cc1cccc(F)c1 | 380 | 175 | 30 | 30 | 65800 |
| COc1cccc2c1c(C(=O)/C=C(\O)C(=O)O)cn2Cc1c(F)ccc(F)c1F | 650 | 75.5 | 160 | 130 | 49400 |
